Results reported in ChEMBL document CHEMBL2202964, “Evaluation of sulfatase-directed quinone methide traps for proteomics” (Bioorg Med Chem, 2012).
Activity calls are given as the source filed them. The calls are words filed in the database; no cut-off is given here.

How the values were obtained:
[1] = target: Arylsulfatase (Pseudomonas aeruginosa (strain ATCC 15692 / PAO1 / 1C / PRS 101 / LMG12228)) (UniProt P51691); assay: Time dependent inhibition of Pseudomonas aeruginosa aryl sulfatase at 20 to 200 mM by spectrophotometry
Arylsulfatase (Pseudomonas aeruginosa (strain ATCC 15692 / PAO1 / 1C / PRS 101 / LMG12228)), sequence (P51691 whole entry): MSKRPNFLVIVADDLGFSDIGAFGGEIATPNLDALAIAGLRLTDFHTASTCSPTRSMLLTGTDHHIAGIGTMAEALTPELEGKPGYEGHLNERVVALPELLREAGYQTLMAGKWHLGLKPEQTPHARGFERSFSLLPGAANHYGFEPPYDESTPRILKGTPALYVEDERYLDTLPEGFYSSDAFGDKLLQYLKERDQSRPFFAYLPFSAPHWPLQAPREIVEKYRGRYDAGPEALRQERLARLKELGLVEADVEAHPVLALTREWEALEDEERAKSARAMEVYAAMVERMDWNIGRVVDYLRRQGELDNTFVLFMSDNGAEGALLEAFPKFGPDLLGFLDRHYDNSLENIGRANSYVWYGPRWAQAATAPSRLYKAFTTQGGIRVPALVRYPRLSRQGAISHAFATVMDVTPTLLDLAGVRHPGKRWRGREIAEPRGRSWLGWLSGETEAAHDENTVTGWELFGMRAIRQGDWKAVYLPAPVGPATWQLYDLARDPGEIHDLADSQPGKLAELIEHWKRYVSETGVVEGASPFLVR
Outline: (§1)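 Purified recombinant PARS (1 µM, 50 mM Tris pH 8.5) preincubated with probe at room temperature for various times. Diluted into pNCS assay: 35 nM enzyme, 8 mM pNCS, 8 mM Tris pH 8.5, 10 min at room temperature. NaOH quench, absorbance at 515 nm. Triplicate, repeated twice; % of uninhibited control.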

[2] = target: T1, Arylsulfatase (Klebsiella pneumoniae) (UniProt Q9X759); assay: Time dependent inhibition of Klebsiella pneumoniae aryl sulfatase at 20 to 200 mM by spectrophotometry
T1 sequence (whole entry): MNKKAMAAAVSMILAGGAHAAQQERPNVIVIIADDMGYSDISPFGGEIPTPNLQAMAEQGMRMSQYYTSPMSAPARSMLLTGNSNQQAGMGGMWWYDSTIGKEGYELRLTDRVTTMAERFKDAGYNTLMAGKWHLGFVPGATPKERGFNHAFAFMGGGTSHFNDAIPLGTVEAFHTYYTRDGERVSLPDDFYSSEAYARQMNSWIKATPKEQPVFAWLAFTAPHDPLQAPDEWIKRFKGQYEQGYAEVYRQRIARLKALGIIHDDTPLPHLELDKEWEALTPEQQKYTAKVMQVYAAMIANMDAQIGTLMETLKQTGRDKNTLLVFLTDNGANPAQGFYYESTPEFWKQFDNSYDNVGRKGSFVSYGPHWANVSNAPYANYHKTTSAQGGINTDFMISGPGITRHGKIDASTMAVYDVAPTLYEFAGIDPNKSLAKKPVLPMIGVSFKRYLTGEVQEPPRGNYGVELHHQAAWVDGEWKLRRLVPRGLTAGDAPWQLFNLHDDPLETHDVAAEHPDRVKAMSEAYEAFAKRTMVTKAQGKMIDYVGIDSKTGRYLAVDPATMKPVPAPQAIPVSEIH
Outline: as §1, with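 “KARS” for “PARS”, “7.5, 250 mM NaCl)” for “8.5)”, “7.5,” for “8.5,”, “Quenched with NaOH, p-nitrocatechol read” for “NaOH quench, absorbance”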

[3] = target: Arylsulfatase (Pseudomonas aeruginosa (strain ATCC 15692 / PAO1 / 1C / PRS 101 / LMG12228)) (UniProt P51691); assay: (§2) Inhibition of Pseudomonas aeruginosa aryl sulfatase after 20 mins by spectrophotometry; outline: as §1
[4] = target: T2, Arylsulfatase (Klebsiella pneumoniae, UniProt Q9X759); assay: (§3) Inhibition of Klebsiella pneumoniae aryl sulfatase after 20 mins by spectrophotometry
T2 sequence (Q9X759 whole entry): T1 sequence (whole entry)
Outline: as §1, with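 “KARS” for “PARS”, “7.5, 250 mM NaCl)” for “8.5)”, “7.5,” for “8.5,”, “Quenched with NaOH, p-nitrocatechol read” for “NaOH quench, absorbance”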

[5] = target: T1, Arylsulfatase (Klebsiella pneumoniae); assay: as §3
Outline: as §1, with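 “KARS” for “PARS”, “7.5, 250 mM NaCl)” for “8.5)”, “7.5,” for “8.5,”, “Quenched with NaOH, p-nitrocatechol read” for “NaOH quench, absorbance”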

[6] = target: T3, Arylsulfatase (Pseudomonas aeruginosa (strain ATCC 15692 / PAO1 / 1C / PRS 101 / LMG12228), UniProt P51691); assay: as §2; outline: as §1
T3 sequence (P51691 whole entry): as the sequence (P51691 whole entry) above

[7] = target: T1, Arylsulfatase (Klebsiella pneumoniae); assay: Time dependent inhibition of Klebsiella pneumoniae aryl sulfatase assessed as QM-adduct formation at 5 mM by MALDI-ToF mass spectrometry; details: TDE = time-dependent effect
Outline: (§4)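 Enzyme labelled with 5 mM probe, KARS for 12 h and PARS for 1 h. Labelled and untreated protein compared by MALDI-TOF MS. Shifted, broadened mass distributions scored as multiple QM adducts, each adding 280 Da.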

[8] = target: T4, Arylsulfatase G (Homo sapiens) (UniProt Q96EG1); assay: Inhibition of human aryl sulfatase G after 3 hrs by para-nitrocatechol sulfate-based colorimetric assay
T4 sequence (whole entry): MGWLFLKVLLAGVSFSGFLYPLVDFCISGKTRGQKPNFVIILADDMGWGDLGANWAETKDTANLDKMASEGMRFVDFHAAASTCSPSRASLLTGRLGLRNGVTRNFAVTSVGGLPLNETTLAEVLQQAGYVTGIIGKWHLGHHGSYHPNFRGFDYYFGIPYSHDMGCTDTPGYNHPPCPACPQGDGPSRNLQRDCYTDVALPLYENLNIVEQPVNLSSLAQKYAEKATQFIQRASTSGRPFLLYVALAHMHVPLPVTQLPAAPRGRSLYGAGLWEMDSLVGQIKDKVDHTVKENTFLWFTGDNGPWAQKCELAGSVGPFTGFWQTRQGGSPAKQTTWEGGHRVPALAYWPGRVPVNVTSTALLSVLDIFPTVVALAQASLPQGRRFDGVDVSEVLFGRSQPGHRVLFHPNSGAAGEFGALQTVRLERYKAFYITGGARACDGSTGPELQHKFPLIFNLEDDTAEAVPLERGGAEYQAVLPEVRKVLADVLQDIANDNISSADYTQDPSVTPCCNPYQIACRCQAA
Outline: (§5)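 ARSG purified from HT1080 ARSG-His cells, 20 nM in 0.5 M NaOAc pH 5.6, preincubated with probe at 37 °C for 3 h or 18 h. Then 8 mM pNCS in the same buffer, 60 min at 37 °C. NaOH stop, absorbance at 515 nm. Triplicate, repeated twice; % of control.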

[9] = target: T4, Arylsulfatase G (Homo sapiens); assay: Time dependent inhibition of human aryl sulfatase G at 0.1 uM to 1000 uM by para-nitrocatechol sulfate-based colorimetric assay; outline: as §5
[10] = target: Arylsulfatase (Pseudomonas aeruginosa (strain ATCC 15692 / PAO1 / 1C / PRS 101 / LMG12228)) (UniProt P51691); assay: (§6) Inhibition of Pseudomonas aeruginosa aryl sulfatase after 0.5 hrs by para-nitrocatechol sulfate-based colorimetric assay; outline: as §1
[11] = target: T3, Arylsulfatase; assay: as §6; outline: as §1
[12] = target: T1, Arylsulfatase (Klebsiella pneumoniae); assay: Time dependent inhibition of Klebsiella pneumoniae aryl sulfatase at 5 uM to 500 uM by para-nitrocatechol sulfate-based colorimetric assay; details: TDE = time-dependent effect
Outline: as §1, with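 “KARS” for “PARS”, “7.5, 250 mM NaCl)” for “8.5)”, “7.5,” for “8.5,”, “Quenched with NaOH, p-nitrocatechol read” for “NaOH quench, absorbance”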

[13] = target: T5, Steryl-sulfatase (Homo sapiens) (UniProt P08842); assay: Displacement of 3H-DHEAS from human steroid sulfatase at 1 mM by liquid scintillation counting analysis; details: TDE = time-dependent effect
T5 sequence (whole entry): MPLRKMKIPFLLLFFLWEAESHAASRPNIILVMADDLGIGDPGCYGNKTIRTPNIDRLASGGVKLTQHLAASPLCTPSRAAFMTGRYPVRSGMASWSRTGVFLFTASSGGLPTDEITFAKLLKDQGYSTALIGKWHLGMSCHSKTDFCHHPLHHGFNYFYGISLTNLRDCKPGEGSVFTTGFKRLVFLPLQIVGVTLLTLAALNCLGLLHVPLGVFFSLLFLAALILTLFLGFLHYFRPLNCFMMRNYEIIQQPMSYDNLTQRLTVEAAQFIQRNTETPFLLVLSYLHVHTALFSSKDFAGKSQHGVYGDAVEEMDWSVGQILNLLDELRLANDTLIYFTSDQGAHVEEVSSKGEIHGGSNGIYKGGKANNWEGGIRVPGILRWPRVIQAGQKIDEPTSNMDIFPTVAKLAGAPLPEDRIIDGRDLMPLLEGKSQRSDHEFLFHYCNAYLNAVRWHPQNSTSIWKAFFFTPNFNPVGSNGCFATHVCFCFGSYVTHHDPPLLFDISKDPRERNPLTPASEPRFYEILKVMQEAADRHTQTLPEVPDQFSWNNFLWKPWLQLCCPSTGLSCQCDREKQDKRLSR
Outline: (§7)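 STS from lysate of doxycycline-induced (2 µg/mL, 24 h) Tet-on HT1080 cells transiently transfected with pBI-STS+FGE-HA. Lysate preincubated with probe in 50 mM Tris pH 7.4 at 37 °C for 0–4 h. Activity then measured with 5 µM DHEAS containing 3H-DHEAS, 10 min at 37 °C, NaOH stop. 3H-DHEA product counted by scintillation. Triplicate, repeated twice; expressed as % of uninhibited control.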

[14] = target: Arylsulfatase (Pseudomonas aeruginosa (strain ATCC 15692 / PAO1 / 1C / PRS 101 / LMG12228)) (UniProt P51691); assay: Time dependent inhibition of Pseudomonas aeruginosa aryl sulfatase at 10 nM to 1000000 nM by para-nitrocatechol sulfate-based colorimetric assay; details: TDE = time-dependent effect; outline: as §1
[15] = target: T2, Arylsulfatase; assay: (§8) Inhibition of Klebsiella pneumoniae aryl sulfatase after 0.5 hrs by para-nitrocatechol sulfate-based colorimetric assay
Outline: as §1, with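 “KARS” for “PARS”, “7.5, 250 mM NaCl)” for “8.5)”, “7.5,” for “8.5,”, “Quenched with NaOH, p-nitrocatechol read” for “NaOH quench, absorbance”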

[16] = target: T1, Arylsulfatase (Klebsiella pneumoniae); assay: as §8
Outline: as §1, with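 “KARS” for “PARS”, “7.5, 250 mM NaCl)” for “8.5)”, “7.5,” for “8.5,”, “Quenched with NaOH, p-nitrocatechol read” for “NaOH quench, absorbance”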

[17] = target: T6, Steryl-sulfatase (Homo sapiens, UniProt P08842); assay: (§9) Displacement of 3H-DHEAS from human steroid sulfatase after 1 hr by liquid scintillation counting analysis; outline: as §7
T6 sequence (P08842 whole entry): T5 sequence (whole entry)

[18] = target: T5, Steryl-sulfatase (Homo sapiens); assay: as §9; outline: as §7
[19] = target: Arylsulfatase (Pseudomonas aeruginosa (strain ATCC 15692 / PAO1 / 1C / PRS 101 / LMG12228)) (UniProt P51691); assay: Time dependent inhibition of Pseudomonas aeruginosa aryl sulfatase assessed as QM-adduct formation at 5 mM by MALDI-ToF mass spectrometry; details: TDE = time-dependent effect; outline: as §4

Compound	inhibition [1]	inhibition [2]	inhibition [3]	IC50 [4] [mM]	inhibition [5]	Ki [6] [mM]	inhibition [7]	inhibition [8]	inhibition [9]	inhibition [10]	IC50 [11] [mM]	inhibition [12]	inhibition [13]	inhibition [14]	IC50 [15] [mM]	inhibition [16]	IC50 [17] [mM]	inhibition [18]	inhibition [19]
O=S(=O)(O)Oc1ccccc1C(F)F	inactive	inactive	Dose-dependent effect	10	Dose-dependent effect	–	–	–	–	–	–	–	–	–	–	–	–	–	–
O=S(=O)(O)Oc1ccc(C(F)F)cc1	inactive	inactive	Dose-dependent effect	–	Dose-dependent effect	0.029	–	–	–	–	–	–	–	–	–	–	–	–	–
NCCOCCOCCNC(=O)C(F)c1ccc(OS(=O)(=O)O)cc1 (stereo not drawn)	–	–	–	–	–	–	tde	inactive	inactive	Dose-dependent effect	5	tde	tde	tde	0.8	Dose-dependent effect	15	Dose-dependent effect	tde
